High-throughput results from PubChem BioAssay.
SKN-1 inh – blocks SKN-1 activity in C. elegans; C. elegans VP596 Pgst-4::GFP/RFP ratio, acrylamide-induced, 24 h; inhibition, % at 21.8 µM; hit rate 0.49% among 360,000;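 active = interference check ratio from 0.5 to 1.5 plus GFP to RFP signal ratio inhibition reaching or exceeding a fixed threshold, cut at about 30% in these data, passing the limit was not always enough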
MPTP block – inhibitors of mitochondrial permeability transition pore; isolated mouse mitochondria, Ca2+ swelling absorbance, 30 min; inhibition, % at 10 µM; hit rate 1.4% among 360,000; AID 602449;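 active = inhibition of 50% or more, scaled per plate between neutral and stimulator controls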;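 note: 0% = DMSO wells given calcium and 100% = 1 mM EGTA wells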
MT1-MMP act inh – inhibitors of human MT1-MMP activation | P50281 | HT1080 RFP-PRO-GFP cells, GFP/RFP ratio fluorescence, overnight; percent of plate control window, DMSO zero | GFP/RFP ratio change, % at 20 µM | hit rate 0.061% among 360,000 | AID 651647;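 active = GFP/RFP ratio change of at least 30% with cell ATP level not reduced by more than half and red fluorescence within 50% of control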
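Assay system: HT1080 RFP-PRO-GFP cells. Benchmarks: DMSO vehicle wells and RFP-L50D-GFP reporter cell wells. Times: overnight cell settling, then overnight compound exposure, 37 °C, 5% CO2. Compound: 20 µM single dose, 1% DMSO. Read-out basis: GFP/RFP fluorescence ratio.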
ATG4B inhibitor – inhibitors of human ATG4B cysteine protease; Q9Y4P1; ATG4B cleavage of LC3-PLA2, NBD-HPC fluorescence, 1 h; hit rate 0.51% among 340,000; AID 504462; inhibition, % at 8.33 µM; in the data active = inhibition above about 40%
Target sequence (Q9Y4P1 whole entry, looked up): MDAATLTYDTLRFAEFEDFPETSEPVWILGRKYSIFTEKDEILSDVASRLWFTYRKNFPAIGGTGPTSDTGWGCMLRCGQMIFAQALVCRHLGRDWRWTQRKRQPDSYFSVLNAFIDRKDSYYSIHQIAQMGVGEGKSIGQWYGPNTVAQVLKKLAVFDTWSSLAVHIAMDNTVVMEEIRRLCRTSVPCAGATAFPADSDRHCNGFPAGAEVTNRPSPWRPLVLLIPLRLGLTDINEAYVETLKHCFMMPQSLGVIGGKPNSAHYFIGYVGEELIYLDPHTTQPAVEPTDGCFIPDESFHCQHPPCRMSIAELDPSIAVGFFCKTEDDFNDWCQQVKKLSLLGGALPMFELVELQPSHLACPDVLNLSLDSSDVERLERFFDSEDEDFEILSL
MPTP counter – membrane potential counter-screen of mitochondrial pore inhibitors; shares compounds with MPTP block; isolated mitochondria, Rhodamine 123 fluorescence; inhibition, % at 10 µM; hit rate 78% among 5,000; in the data active = inhibition above about 22%;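 note: 0% = DMSO vehicle and 100% = positive control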
* hit, by the source's call; / = no result given; ! = a repeat was not active. Sampled rows, rich in hits. Any-hit rate of the full collection: about 2.3%.

SMILES | SKN-1 inh | MPTP block | MT1-MMP act inh | ATG4B inhibitor | MPTP counter
C=CCNC(=O)C1CC1(c1cccc(C)c1)c1cccc(C)c1 (stereo unspecified) | -3.7 | 1.5 | 6.9 | -9.1 | /
Cc1ccc(-c2nc3c4ccccc4ccn3c2Cc2ccsc2)cc1 | -6.1 | 0.3 | 1.2 | / | /
COCCNC(=O)c1cc2c(c(-c3cccc(C#Cc4ccc(OC)c(OC)c4)c3)n1)[C@H](CCO)N(S(=O)C(C)(C)C)C2 (stereo partly specified) | 9.5 | -1.3 | 0.0 | / | /
c1ccc2c(c1)ncn2CCCOc1ccc2c(c1)CCC2 | 31.6 | 53.5* | 1.8 | -0.1 | 59.9*
Cc1ccc(CNc2ncnc3cc(Cl)ccc23)cc1 | 10.6 | 87.4* | -6.6 | 11.9 | 75.9*
Cc1cc(NC(=O)CSc2nnc(-c3ccccc3F)n2N)no1 | 1.6 | 0.9 | -0.6 | 0.6 | /
Cn1cccc1-c1cc(C(=O)N/N=C/c2ccccc2Cl)[nH]n1 | 4.2 | -1.8 | 2.7 | 31.6 | /
COc1ccc(-c2noc(CCCCC(=O)N3CCN(c4cc(C)ccc4C)CC3)n2)cc1 | -3.7 | 97.0* | 6.7 | -2.2 | 103.7*
Cc1ncc([N+](=O)[O-])n1CCOC(=O)Nc1ccc([N+](=O)[O-])cc1 | 1.9 | 77.2* | 3.1 | -0.6 | 71.2*
CCOC(=O)C1=CCN(S(=O)(=O)c2ccc(C)cc2)C1c1ccc(C(C)C)cc1 (stereo unspecified) | 10.8 | 1.8 | -4.7 | / | /
NC(=O)CCn1c2ccccc2c2ccccc21 | 7.6 | 0.8 | 0.4 | 8.5 | /
CCSCCc1nnc(NC(=O)Nc2cccc(C(F)(F)F)c2)s1 | -3.6 | 79.5* | -34.9 | 8.4 | 72.6*
Cc1ccccc1NC(=O)CNC(=O)c1ccc(C(F)(F)F)cc1 | -4.6 | -0.4 | -4.8 | -0.8 | /
CCCc1ccc(C(=O)NC(=O)c2ccccc2O)cc1 | 2.5 | 59.2* | -3.7 | -8.0 | 91.2*
N/C(=N\OC(=O)c1cc(Cl)ccc1Cl)c1cccnc1 | -8.3 | -1.6 | -7.8 | 1.0 | /
O=C1c2ccccc2C(=O)N1CCC#Cc1ccc2cc(CCCO)oc(=O)c2c1 | -8.8 | 4.2 | 4.4 | -8.9 | /
O=C(CNc1cccc(S(=O)(=O)N2CCCCC2)c1)Nc1ccc(C(F)(F)F)cc1 | 9.5 | 81.0* | -1.5 | / | 76.4*
COc1ccc(NC(=O)c2cccc([N+](=O)[O-])c2)cc1 | 1.7 | 2.1 | 6.2 | -7.9 | /
CC1(C)CC(=O)C(C2C3=C(CC(C)(C)CC3=O)Oc3c(Br)cc(Br)cc32)=C(O)C1 (stereo unspecified) | 27.9 | 82.0* | -11.6 | -3.8 | 94.7*
CC(=O)Nc1ccc(S(=O)(=O)Oc2ccc(N3C(=O)C4CCCCC4C3=O)cc2)cc1 (stereo unspecified) | 9.9 | 82.8* | -9.6 | -9.9 | 52.3*
O=S(=O)(c1ccc2c(c1)OCCO2)N1CCN(c2ncnc3sccc23)CC1 | 0.8 | 103.2* | -3.0 | -12.1 | 89.5*
S=C(NCC1CCCO1)Nc1ccc(Cl)c(Cl)c1 (stereo unspecified) | 6.3 | 60.2* | 1.7 | -3.3 | 87.2*
O=C1NC(=O)C(=Cc2ccc(Cl)cc2Cl)S1 | -15.5 | 81.0* | -0.8 | 4.6 | 93.6*
O=C(Nc1ccccc1)Nc1cccc(C(F)(F)F)c1 | 10.5 | 96.5* | -3.7 | 13.2 | 97.5*
COc1ccc(C2c3ccc4ccccc4c3Oc3ncn(CCN(C)C)c(=N)c32)cc1 (stereo unspecified) | -1.3 | -2.6 | -3.8 | -3.7 | /
SMILES | SKN-1 inh | MPTP block | MT1-MMP act inh | ATG4B inhibitor | MPTP counter
N#C/C(=C\c1ccc(Sc2ccccc2)o1)c1nc2ccccc2[nH]1 | -10.1 | 94.4* | -77.2 | 11.3 | 67.7*
OC(c1cc(-c2ccc(C(F)(F)F)cc2)nc(C(F)(F)F)c1)C1CCCCN1 (stereo unspecified) | 19.9 | 2.6 | -18.9 | 4.5 | /
Brc1ccc(CNc2ccc3ncccc3c2)cc1 | 22.4 | 91.8* | -3.2 | -8.4 | 86.4*
O=C(NCCc1ccc(Cl)cc1)Nc1cccc(Cl)c1 | 1.1 | 94.9* | -3.3 | 24.4 | 93.5*
Cc1ccc(NC(=S)NC(=O)C2CCCC2)cc1C | 0.2 | -0.3 | -2.1 | 13.1 | /
COc1ccc(NC(=O)CCCNC(=O)c2ccc(Cl)cc2)cc1S(=O)(=O)N1CCOCC1 | -7.1 | -0.7 | -1.7 | -8.9 | /
CC1(C)CC(NC(=O)Cc2ccccc2)CC(C)(C)N1 | -2.7 | 0.5 | 0.0 | 8.9 | /
COC(=O)C[C@H]1CC[C@H](NS(=O)(=O)c2cn(C)cn2)[C@@H](CO)O1 | 0.2 | -1.4 | / | / | /
N#CC(=C1C=C(Br)C(=NO)C=C1Cl)c1ccc(Cl)cc1 | 9.2 | 83.2* | -0.6 | / | 85.3*
